Reference: ChEMBL document CHEMBL4007487, “Discovery of Novel Pyridone-Conjugated Monosulfactams as Potent and Broad-Spectrum Antibiotics for Multidrug-Resistant Gram-Negative Infections” (J Med Chem, 2017)
Values after ≈ are worked out from the molar mass of the structure shown.

Legend:
[1] = tested on: Klebsiella pneumoniae; assay: Antibacterial activity against extended spectrum beta-lactamase KPC-2 producing multidrug resistant Klebsiella pneumoniae clinical isolates after 18 hrs by broth microdilution method; assay type: functional; settings: Klebsiella pneumoniae, 18 h; read-out: MIC
[2] = tested on: Escherichia coli; assay: Antibacterial activity against extended spectrum beta-lactamases producing Escherichia coli clinical isolates after 18 hrs by broth microdilution method; assay type: functional
[3] = tested on: Acinetobacter baumannii; assay: Antibacterial activity against extended spectrum beta-lactamase OXA-23 producing multidrug resistant Acinetobacter baumannii clinical isolates after 18 hrs by broth microdilution method; assay type: functional
[4] = tested on: Plasma; assay: Fraction unbound in human plasma at 10 uM after 4 hrs by LC-MS/MS based rapid equilibrium dialysis method; assay type: ADME, cell-free
Outline: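 Human plasma spiked at 10 μM was dialysed against buffer in a rapid equilibrium dialysis device for 4 h at 37 °C under 5% CO2 (n = 4). Both sides were quantified by LC–MS/MS. Fraction unbound was taken as the buffer concentration divided by the total plasma-side concentration.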

[5] = Volume of distribution in steady state in Sprague-Dawley rat at 1 mg/kg, iv measured up to 180 mins by LC-MS/MS analysis; assay type: ADME, organism-based; settings: in vivo, read-out: Vdss
Outline: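 Male Sprague-Dawley rats (200–220 g, n = 3 per group) received 1.0 mg/kg iv in water. Blood was taken from the retrobulbar vein at 2, 5, 15, 30, 45, 60, 90 and 180 min. Plasma was quantified by LC–MS/MS, and parameters were derived by noncompartmental analysis of mean plasma concentrations.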

[6] = in vivo; settings: Sprague-Dawley, rat, iv, 1 mg/kg
[7] = tested on: Pseudomonas aeruginosa; assay: Antibacterial activity against extended spectrum beta-lactamase IMP-4 producing multidrug resistant Pseudomonas aeruginosa clinical isolates after 18 hrs by broth microdilution method; assay type: functional
[8] = in vivo; settings: Sprague-Dawley, rat, iv, 1 mg/kg; remark: listed apart in the source
[9] = Drug degradation in human plasma at 10 uM after 4 hrs by LC-MS/MS analysis; assay type: ADME, cell-free; settings: read-out: Drug degradation
Outline: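 Human plasma containing compound (10 μM, n = 4) was incubated for 4 h at 37 °C under 5% CO2. Concentrations at T0 and at 4 h were measured by LC–MS/MS, and degradation was expressed as a percentage relative to the T0 average.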

[10] = Clearance in Sprague-Dawley rat at 1 mg/kg, iv measured up to 180 mins by LC-MS/MS analysis; settings: in vivo
[11] = tested on: Klebsiella pneumoniae; assay: Antibacterial activity against Klebsiella pneumoniae isolate 212232 after 18 hrs by broth microdilution method; assay type: functional; settings: isolate 212232, 18 h
Outline: (§1)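 CLSI broth microdilution in Mueller-Hinton broth with 16 mg/L 2,2'-bipyridyl added. Compounds were dissolved in DMSO, or in water for meropenem and ceftizoxime sodium, then serially diluted in growth medium.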

[12] = tested on: Escherichia coli; assay: Antibacterial activity against Escherichia coli isolate 210737 after 18 hrs by broth microdilution method; assay type: functional; settings: isolate 210737, 18 h; outline: as §1
[13] = tested on: Klebsiella pneumoniae; assay: In vivo antibacterial activity against multidrug resistant Klebsiella pneumoniae isolate 212232 infected in Kunming mouse systemic infection model assessed as increase in mouse survival at 100 mg/kg, sc administered 0.5 to 4 hrs post infection measured after 48 hrs by Bliss method; assay type: functional; settings: isolate 212232, sc
Outline: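 Lethal intraperitoneal infection of Kunming mice (mixed sex, 18–22 g, 5 per group) with 0.5 mL MDR K. pneumoniae 212232 at 3×10^6 CFU/mL. The 100 mg/kg dose was given subcutaneously at 0.5 and 4.0 h post-infection. Read-out is the percentage of mice surviving at 48 h after treatment.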

[14] = tested on: Klebsiella pneumoniae; assay: In vivo antibacterial activity against multidrug resistant Klebsiella pneumoniae isolate 212232 infected in Kunming mouse systemic infection model assessed as increase in mouse survival administered subcutaneously 0.5 to 4 hrs post infection measured after 48 hrs by Bliss method; assay type: functional; settings: isolate 212232, sc
Outline: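 Kunming mice, half male and half female, 18–22 g, 5 per group. Infected intraperitoneally with 0.5 mL of MDR clinical K. pneumoniae 212232 at 3×10^6 CFU/mL. Subcutaneous doses of 3.125, 6.25, 12.5, 25, 50 and 100 mg/kg were given at 0.5 and 4.0 h post-infection.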

[15] = tested on: Escherichia coli; assay: In vivo antibacterial activity against Escherichia coli isolate 210737 infected in Kunming mouse systemic infection model assessed as increase in mouse survival administered subcutaneously 0.5 to 4 hrs post infection measured after 48 hrs by Bliss method; assay type: functional; settings: isolate 210737, sc
Outline: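 Kunming mice, half male and half female, 18–22 g, 5 per group. Lethal systemic infection by intraperitoneal injection of 0.5 mL clinical E. coli 210737 inoculum at 5×10^4 CFU/mL. Given subcutaneously twice, at 0.5 and 4.0 h post-infection, at doses of 0.625 to 20 mg/kg.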

Row | SMILES | MIC [1] [µg/mL] | MIC [2] [µg/mL] | MIC [3] [µg/mL] | Fu [4] [%] | Vd [5] [L/kg] | AUC(0-t) at 3 h [6] [ng·h/mL] | MIC [7] [µg/mL] | half-life [8] [min] | metabolised at 4 h, 10 µM [9] [%] | clearance at 3 h [10] [mL/min/kg] | MIC [11] [µg/mL] | MIC [12] [µg/mL] | survival at 100 mg/kg [13] [%] | ED50 [14] [mg/kg] | ED50 [15] [mg/kg]
1 | CC(C)[C@H](O/N=C(\C(=O)N[C@@H]1C(=O)N(OS(=O)(=O)O)C1(C)C)c1csc(N)n1)c1cc(=O)c(O)cn1O | 0.125 to 1 (≈ 0.223 to 1.78 µM) | 0.06 to 0.25 (≈ 0.107 to 0.446 µM) | 1 to 2 (≈ 1.78 to 3.57 µM) | 27 | 0.36 | 675 | 0.125 to 1 (≈ 0.223 to 1.78 µM) | 15.6 | 23 | 28.5 |  |  |  |  | 
2 | CC1(C)[C@H](NC(=O)/C(=N\OCc2cc(=O)c(O)cn2O)c2csc(N)n2)C(=O)N1OS(=O)(=O)O | 0.25 to 64 (≈ 0.482 to 123 µM) | 0.25 to 1 (≈ 0.482 to 1.93 µM) | 0.5 to 64 (≈ 0.964 to 123 µM) | 47 | 0.14 | 1710 | 1 to 4 (≈ 1.93 to 7.71 µM) |  | 12 |  | 0.25 (≈ 0.482 µM) | 0.25 (≈ 0.482 µM) | 40 | > 100 | 4.19
3 | C[C@@H](O)[C@H]1C(=O)N2C(C(=O)O)=C(S[C@@H]3CN[C@H](C(=O)N(C)C)C3)[C@H](C)[C@H]12 [MEROPENEM] | 32 to 64 (≈ 83.4 to 167 µM) | 0.125 to 8 (≈ 0.326 to 20.9 µM) | 64 (≈ 167 µM) |  |  |  | 32 to 64 (≈ 83.4 to 167 µM) |  |  |  | > 64 | 0.125 (≈ 0.326 µM) | 0 | > 100 | 2.04
4 | CSCC(O/N=C(\C(=O)N[C@@H]1C(=O)N(OS(=O)(=O)O)C1(C)C)c1csc(N)n1)c1cc(=O)c(O)cn1O (stereo partly drawn) |  |  | 0.125 to 1 (≈ 0.216 to 1.73 µM) | 32 | 0.37 | 661 | 0.125 to 1 (≈ 0.216 to 1.73 µM) | 15 | 28 | 26.1 |  |  |  |  | 
5 | CC(C)C(O/N=C(\C(=O)N[C@@H]1C(=O)N(OS(=O)(=O)O)C1(C)C)c1nc(N)sc1Cl)c1cc(=O)c(O)cn1O (stereo partly drawn) | 0.06 to 0.5 (≈ 0.101 to 0.84 µM) | 0.06 to 1 (≈ 0.101 to 1.68 µM) | 0.06 to 2 (≈ 0.101 to 3.36 µM) | 23 | 1.41 | 634 | 0.25 to 8 (≈ 0.42 to 13.4 µM) | 90 | 22 | 26.9 | 0.06 (≈ 0.101 µM) | 1 (≈ 1.68 µM) |  |  | 6.94
6 | CC(C)C(O/N=C(\C(=O)N[C@@H]1C(=O)N(OS(=O)(=O)O)C1(C)C)c1csc(N)n1)c1cc(=O)c(O)cn1O (stereo partly drawn) |  |  | 0.125 to 1 (≈ 0.223 to 1.78 µM) | 35 | 0.3 | 1730 | 0.25 to 1 (≈ 0.446 to 1.78 µM) |  | 29 |  | < 0.03 | < 0.03 |  |  | 
7 | CC1(C)[C@H](NC(=O)/C(=N\OC(CS(C)(=O)=O)c2cc(=O)c(O)cn2O)c2csc(N)n2)C(=O)N1OS(=O)(=O)O (stereo partly drawn) | 0.06 to 2 (≈ 0.0983 to 3.28 µM) |  | 0.25 to 2 (≈ 0.409 to 3.28 µM) | 64 | 0.21 | 1890 | 1 to 32 (≈ 1.64 to 52.4 µM) | 19.8 | 34 | 9.3 | 0.06 (≈ 0.0983 µM) | 0.06 (≈ 0.0983 µM) |  |  | 5.32
